In the first data set the target is T1, cAMP and cAMP-inhibited cGMP 3',5'-cyclic phosphodiesterase 10A (Homo sapiens, UniProt Q9Y233). Description: Inhibition of human PDE10A (amino acids 14 to 779) using [3H]-labelled cyclic nucleotide as substrate after 1 hr b beta counting.
T1 sequence (Q9Y233 whole entry, the tested form may be a part): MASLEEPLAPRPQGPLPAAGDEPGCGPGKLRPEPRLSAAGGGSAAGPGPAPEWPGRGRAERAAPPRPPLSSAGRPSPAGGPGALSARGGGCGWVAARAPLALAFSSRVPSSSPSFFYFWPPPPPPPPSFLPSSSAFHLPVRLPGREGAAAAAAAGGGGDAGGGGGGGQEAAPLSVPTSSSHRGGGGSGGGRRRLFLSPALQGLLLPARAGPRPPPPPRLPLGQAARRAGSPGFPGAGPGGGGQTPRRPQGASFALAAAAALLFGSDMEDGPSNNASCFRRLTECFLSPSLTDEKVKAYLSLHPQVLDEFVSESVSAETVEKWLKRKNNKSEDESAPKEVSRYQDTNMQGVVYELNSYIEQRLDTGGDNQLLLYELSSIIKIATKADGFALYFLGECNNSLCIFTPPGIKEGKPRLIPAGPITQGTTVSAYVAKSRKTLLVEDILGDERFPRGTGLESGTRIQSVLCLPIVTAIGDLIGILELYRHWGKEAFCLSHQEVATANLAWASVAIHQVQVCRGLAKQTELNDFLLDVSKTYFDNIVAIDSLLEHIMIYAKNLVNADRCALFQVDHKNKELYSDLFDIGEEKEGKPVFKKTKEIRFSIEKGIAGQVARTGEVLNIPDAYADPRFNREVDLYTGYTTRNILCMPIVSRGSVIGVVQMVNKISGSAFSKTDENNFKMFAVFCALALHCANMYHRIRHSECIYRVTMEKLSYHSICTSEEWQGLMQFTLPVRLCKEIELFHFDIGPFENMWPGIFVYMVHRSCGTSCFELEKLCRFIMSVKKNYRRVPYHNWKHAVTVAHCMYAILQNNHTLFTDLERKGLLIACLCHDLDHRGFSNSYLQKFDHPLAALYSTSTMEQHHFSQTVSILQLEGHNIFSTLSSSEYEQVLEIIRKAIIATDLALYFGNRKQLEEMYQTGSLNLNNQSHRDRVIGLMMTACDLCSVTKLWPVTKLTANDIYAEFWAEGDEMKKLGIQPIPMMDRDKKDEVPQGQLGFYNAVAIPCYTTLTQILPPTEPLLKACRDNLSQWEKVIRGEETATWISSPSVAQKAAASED
Conditions: not given
Put shortly:
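PDE10A expressed in baculovirus-infected Sf9 cells (27 °C, harvested at 72 h), lysed in Tris/MgCl2/triton buffer and partially purified on Q sepharose. Reactions contained enzyme sufficient to convert 20–25% of substrate, 50 mM HEPES pH 7.6, 10 mM MgCl2, 0.02% Tween20, 0.1 mg/ml BSA, 3H-cAMP at 5 nM final and varying inhibitor levels. Signal was counted by Microbeta, activity was normalized to an uninhibited control (100%), and IC50 values were derived.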
High affinity cAMP-specific and IBMX-insensitive 3',5'-cyclic phosphodiesterase 8A (Homo sapiens), sequence (O60658 whole entry): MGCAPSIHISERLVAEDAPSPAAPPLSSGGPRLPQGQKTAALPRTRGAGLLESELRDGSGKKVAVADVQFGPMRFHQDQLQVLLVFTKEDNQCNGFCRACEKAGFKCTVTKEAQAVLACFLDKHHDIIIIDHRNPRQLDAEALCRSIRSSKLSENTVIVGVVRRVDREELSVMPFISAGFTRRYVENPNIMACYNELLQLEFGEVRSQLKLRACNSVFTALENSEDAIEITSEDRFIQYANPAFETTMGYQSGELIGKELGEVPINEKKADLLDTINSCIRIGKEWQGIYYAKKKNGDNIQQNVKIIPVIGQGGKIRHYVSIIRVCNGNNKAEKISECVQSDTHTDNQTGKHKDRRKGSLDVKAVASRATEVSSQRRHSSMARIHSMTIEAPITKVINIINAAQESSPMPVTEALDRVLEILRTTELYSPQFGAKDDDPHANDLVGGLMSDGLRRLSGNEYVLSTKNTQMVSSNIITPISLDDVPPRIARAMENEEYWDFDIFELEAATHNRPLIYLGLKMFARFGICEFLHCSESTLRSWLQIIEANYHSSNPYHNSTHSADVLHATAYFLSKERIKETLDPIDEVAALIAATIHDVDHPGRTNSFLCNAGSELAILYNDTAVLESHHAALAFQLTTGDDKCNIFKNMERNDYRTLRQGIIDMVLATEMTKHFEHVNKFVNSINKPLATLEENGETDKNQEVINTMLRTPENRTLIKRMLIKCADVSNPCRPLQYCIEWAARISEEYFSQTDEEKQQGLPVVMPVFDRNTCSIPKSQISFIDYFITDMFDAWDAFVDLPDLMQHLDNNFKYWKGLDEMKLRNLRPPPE
As to `Cn1cc(-c2ccccc2)nc1CCc1cc2ncccc2c2cc(C(F)(F)F)nn12`, the IC50 – broadly, the concentration needed to halve the response being measured – came to 190 nM.
On the same count and under the same terms, the same measure for `Cc1cc2c3ccncc3cc(CCc3nc(-c4ccccc4)cn3C)n2n1`: 40 nM; for `Cc1cc2c3ccccc3cc(CCc3nc(-c4ccccc4)cn3C)n2n1`: 900 nM; for `Cc1cc2c3cccnc3cc(CCc3nc(-c4ccccc4)cn3C)n2n1`: 40 nM.
`Cc1cc2c3cnccc3cc(CCc3nc(-c4ccccc4)cn3C)n2n1` yielded an IC50 of 55 nM.

The target of a further data set is Dual 3',5'-cyclic-AMP and -GMP phosphodiesterase 11A (Homo sapiens) (UniProt Q9HCR9). Kind of data set: Inhibition of PDE11A (unknown origin) at 2 uM.
Dual 3',5'-cyclic-AMP and -GMP phosphodiesterase 11A (Homo sapiens), sequence (Q9HCR9 whole entry, looked up): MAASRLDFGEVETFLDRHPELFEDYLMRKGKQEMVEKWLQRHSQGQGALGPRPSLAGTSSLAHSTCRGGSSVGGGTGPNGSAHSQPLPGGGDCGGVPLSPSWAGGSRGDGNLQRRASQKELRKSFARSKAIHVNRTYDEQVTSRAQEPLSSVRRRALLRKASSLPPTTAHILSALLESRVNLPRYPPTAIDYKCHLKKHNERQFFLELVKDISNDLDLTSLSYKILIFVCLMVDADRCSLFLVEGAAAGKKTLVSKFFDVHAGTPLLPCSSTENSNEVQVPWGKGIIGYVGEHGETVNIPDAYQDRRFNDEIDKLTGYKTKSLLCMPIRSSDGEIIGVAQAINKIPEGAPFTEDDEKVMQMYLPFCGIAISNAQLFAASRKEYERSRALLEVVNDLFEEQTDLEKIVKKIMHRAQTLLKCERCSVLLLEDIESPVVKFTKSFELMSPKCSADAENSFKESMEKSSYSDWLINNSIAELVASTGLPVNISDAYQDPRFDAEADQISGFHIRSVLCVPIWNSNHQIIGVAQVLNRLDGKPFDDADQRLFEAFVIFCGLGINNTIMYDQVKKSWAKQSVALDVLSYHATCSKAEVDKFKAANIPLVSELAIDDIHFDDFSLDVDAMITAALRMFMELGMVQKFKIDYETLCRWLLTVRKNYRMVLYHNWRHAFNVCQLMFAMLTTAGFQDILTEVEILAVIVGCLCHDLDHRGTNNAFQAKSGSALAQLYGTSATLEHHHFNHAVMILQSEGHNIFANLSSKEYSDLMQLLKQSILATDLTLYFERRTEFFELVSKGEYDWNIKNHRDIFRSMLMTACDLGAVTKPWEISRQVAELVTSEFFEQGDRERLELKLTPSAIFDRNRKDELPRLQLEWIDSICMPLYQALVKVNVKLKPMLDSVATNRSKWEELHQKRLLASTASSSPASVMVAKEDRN
Conditions: not given
Take `Cn1cc(-c2ccccc2)nc1CCc1cc2ncccc2c2cc(C(F)(F)F)nn12`: the inhibition (as a rule, the relative decrease from the control value, in per cent) was 25%.
The same measure, in the same setting: the same measure for `Cc1cc2c3ccncc3cc(CCc3nc(-c4ccccc4)cn3C)n2n1`: 37%; for `Cc1cc2c3ccccc3cc(CCc3nc(-c4ccccc4)cn3C)n2n1`: 13%.

In a further data set the target is T1, cAMP and cAMP-inhibited cGMP 3',5'-cyclic phosphodiesterase 10A. Description: Inhibition of PDE10A (unknown origin) at 10 uM.
Conditions: not given
In the case of `Cn1cc(-c2ccccc2)nc1CCc1cc2ncccc2c2cc(C(F)(F)F)nn12`, the inhibition is 101%.
On the same count and under the same terms, as for `Cc1cc2c3ccncc3cc(CCc3nc(-c4ccccc4)cn3C)n2n1`, the figure is 102%; as for `Cc1cc2c3ccccc3cc(CCc3nc(-c4ccccc4)cn3C)n2n1`, 72%.

The next data set has the same target. Kind of data set: Inhibition of PDE10A (unknown origin) at 2 uM.
Conditions: not given
For the compound `Cc1cc2c3cccnc3cc(CCc3nc(-c4ccccc4)cn3C)n2n1`, the inhibition was 102%.
Still for that read-out and setting: as for `Cc1cc2c3cnccc3cc(CCc3nc(-c4ccccc4)cn3C)n2n1`, the figure is 100%.

The target in the next data set is cGMP-dependent 3',5'-cyclic phosphodiesterase (Homo sapiens) (UniProt O00408). Kind of data set: Inhibition of PDE2A (unknown origin) at 10 uM.
cGMP-dependent 3',5'-cyclic phosphodiesterase (Homo sapiens), sequence (O00408 whole entry): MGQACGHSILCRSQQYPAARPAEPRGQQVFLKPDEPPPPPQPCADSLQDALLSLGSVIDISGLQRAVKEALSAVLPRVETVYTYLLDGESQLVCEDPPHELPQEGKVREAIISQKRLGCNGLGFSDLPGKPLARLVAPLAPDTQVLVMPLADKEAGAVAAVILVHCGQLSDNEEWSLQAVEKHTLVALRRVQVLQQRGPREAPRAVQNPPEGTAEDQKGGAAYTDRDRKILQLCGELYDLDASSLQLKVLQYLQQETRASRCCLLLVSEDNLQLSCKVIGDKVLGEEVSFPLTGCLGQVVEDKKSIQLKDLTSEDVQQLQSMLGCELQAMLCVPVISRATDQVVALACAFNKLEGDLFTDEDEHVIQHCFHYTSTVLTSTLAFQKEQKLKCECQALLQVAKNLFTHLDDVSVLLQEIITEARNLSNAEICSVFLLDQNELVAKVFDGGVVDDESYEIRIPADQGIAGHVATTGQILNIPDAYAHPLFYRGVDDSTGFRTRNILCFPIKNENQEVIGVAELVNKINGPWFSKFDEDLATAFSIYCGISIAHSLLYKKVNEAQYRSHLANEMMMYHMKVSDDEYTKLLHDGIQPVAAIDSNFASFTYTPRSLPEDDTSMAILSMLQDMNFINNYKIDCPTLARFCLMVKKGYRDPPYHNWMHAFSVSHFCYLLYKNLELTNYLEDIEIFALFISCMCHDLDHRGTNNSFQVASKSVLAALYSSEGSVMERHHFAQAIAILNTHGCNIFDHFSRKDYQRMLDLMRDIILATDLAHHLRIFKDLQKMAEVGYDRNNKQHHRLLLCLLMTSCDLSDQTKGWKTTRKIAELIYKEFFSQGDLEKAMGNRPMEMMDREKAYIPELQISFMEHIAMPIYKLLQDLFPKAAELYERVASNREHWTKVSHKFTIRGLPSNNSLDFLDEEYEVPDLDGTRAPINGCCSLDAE
Conditions: not given
For `Cn1cc(-c2ccccc2)nc1CCc1cc2ncccc2c2cc(C(F)(F)F)nn12`, the inhibition was determined as 13%.
As to `Cc1cc2c3ccncc3cc(CCc3nc(-c4ccccc4)cn3C)n2n1`, the inhibition was determined as 17%.
The same measure, in the same setting: the same measure for `Cc1cc2c3ccccc3cc(CCc3nc(-c4ccccc4)cn3C)n2n1`: 14%.
Still for that read-out and setting: as for `Cc1cc2c3cccnc3cc(CCc3nc(-c4ccccc4)cn3C)n2n1`, the figure is 28%.
In the case of `Cc1cc2c3cnccc3cc(CCc3nc(-c4ccccc4)cn3C)n2n1`, the inhibition was found to be 20%.

The target of another data set is cGMP-specific 3',5'-cyclic phosphodiesterase (Homo sapiens) (UniProt O76074). Description: Inhibition of PDE5A (unknown origin) at 10 uM.
Conditions: not given
For the compound `Cn1cc(-c2ccccc2)nc1CCc1cc2ncccc2c2cc(C(F)(F)F)nn12`, the inhibition turned out to be 33%.
In the case of `Cc1cc2c3ccncc3cc(CCc3nc(-c4ccccc4)cn3C)n2n1`, the inhibition is 59%.
Same read-out and setting: the same measure for `Cc1cc2c3cccnc3cc(CCc3nc(-c4ccccc4)cn3C)n2n1`: 35%.
`Cc1cc2c3cnccc3cc(CCc3nc(-c4ccccc4)cn3C)n2n1`: the inhibition came to 15%.

In a further data set the test system is MDCK. Kind of data set: Apparent permeability across apical to basolateral side in MDCK cells expressing MDR1 (unknown origin). Also on record: unit not given here. Particulars: dog.
`Cn1cc(-c2ccccc2)nc1CCc1cc2ncccc2c2cc(C(F)(F)F)nn12`: the “Papp A-B” value is 3.1.
Still for that read-out and setting: the same measure for `Cc1cc2c3ccncc3cc(CCc3nc(-c4ccccc4)cn3C)n2n1`: 11.7; for `Cc1cc2c3ccccc3cc(CCc3nc(-c4ccccc4)cn3C)n2n1`: 3.1.

The next data set deals with Dual specificity calcium/calmodulin-dependent 3',5'-cyclic nucleotide phosphodiesterase 1C (Homo sapiens) (UniProt Q14123). Kind of data set: Inhibition of PDE1C (unknown origin) at 10 uM.
Conditions: not given
As for `Cn1cc(-c2ccccc2)nc1CCc1cc2ncccc2c2cc(C(F)(F)F)nn12`, the inhibition was -3%.
On the same count and under the same terms, the same measure for `Cc1cc2c3ccncc3cc(CCc3nc(-c4ccccc4)cn3C)n2n1`: 24%; for `Cc1cc2c3ccccc3cc(CCc3nc(-c4ccccc4)cn3C)n2n1`: -1%.
On the same count and under the same terms, as for `Cc1cc2c3cccnc3cc(CCc3nc(-c4ccccc4)cn3C)n2n1`, the figure is 15%.
Regarding `Cc1cc2c3cnccc3cc(CCc3nc(-c4ccccc4)cn3C)n2n1`, the inhibition was 11%.

A further data set deals with cGMP-inhibited 3',5'-cyclic phosphodiesterase 3A (Homo sapiens) (UniProt Q14432). Kind of data set: Inhibition of PDE3A (unknown origin) at 10 uM.
cGMP-inhibited 3',5'-cyclic phosphodiesterase 3A (Homo sapiens), sequence (Q14432 whole entry): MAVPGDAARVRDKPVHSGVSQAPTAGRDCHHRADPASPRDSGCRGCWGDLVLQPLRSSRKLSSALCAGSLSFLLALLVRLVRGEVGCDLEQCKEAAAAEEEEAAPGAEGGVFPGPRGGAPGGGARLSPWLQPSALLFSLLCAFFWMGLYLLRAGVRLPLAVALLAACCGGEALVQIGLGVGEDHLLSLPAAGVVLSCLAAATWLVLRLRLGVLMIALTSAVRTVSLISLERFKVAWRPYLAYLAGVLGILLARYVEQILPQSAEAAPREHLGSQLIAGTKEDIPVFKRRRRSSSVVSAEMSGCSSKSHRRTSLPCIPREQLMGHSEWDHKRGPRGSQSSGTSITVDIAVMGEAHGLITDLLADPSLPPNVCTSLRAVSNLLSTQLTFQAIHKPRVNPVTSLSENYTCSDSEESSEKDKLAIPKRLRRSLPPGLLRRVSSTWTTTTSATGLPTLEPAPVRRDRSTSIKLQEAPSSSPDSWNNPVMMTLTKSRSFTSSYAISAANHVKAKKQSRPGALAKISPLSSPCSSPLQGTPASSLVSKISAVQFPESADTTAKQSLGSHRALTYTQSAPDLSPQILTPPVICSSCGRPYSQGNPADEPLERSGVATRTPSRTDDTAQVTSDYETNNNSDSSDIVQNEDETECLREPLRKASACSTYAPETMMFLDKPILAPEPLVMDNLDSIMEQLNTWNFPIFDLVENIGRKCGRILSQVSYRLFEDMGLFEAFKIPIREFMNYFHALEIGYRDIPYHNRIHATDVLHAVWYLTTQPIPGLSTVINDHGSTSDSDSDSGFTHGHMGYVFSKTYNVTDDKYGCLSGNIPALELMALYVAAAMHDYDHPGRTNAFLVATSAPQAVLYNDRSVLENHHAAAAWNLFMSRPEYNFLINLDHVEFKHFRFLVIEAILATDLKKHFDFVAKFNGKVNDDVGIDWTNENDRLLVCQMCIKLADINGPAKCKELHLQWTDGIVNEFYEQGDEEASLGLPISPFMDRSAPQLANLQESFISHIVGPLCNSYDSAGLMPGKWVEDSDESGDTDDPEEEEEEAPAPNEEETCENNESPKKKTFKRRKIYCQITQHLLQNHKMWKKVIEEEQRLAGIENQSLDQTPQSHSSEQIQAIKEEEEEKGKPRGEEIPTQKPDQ
Conditions: not given
As to `Cn1cc(-c2ccccc2)nc1CCc1cc2ncccc2c2cc(C(F)(F)F)nn12`, the inhibition is 28%.
The same measure, in the same setting: as for `Cc1cc2c3ccncc3cc(CCc3nc(-c4ccccc4)cn3C)n2n1`, the figure is 49%; as for `Cc1cc2c3ccccc3cc(CCc3nc(-c4ccccc4)cn3C)n2n1`, 20%.
Regarding `Cc1cc2c3cccnc3cc(CCc3nc(-c4ccccc4)cn3C)n2n1`, the inhibition came out at 5%.
Same read-out and setting: the same measure for `Cc1cc2c3cnccc3cc(CCc3nc(-c4ccccc4)cn3C)n2n1`: 13%.

The next data set concerns the target 3',5'-cyclic-AMP phosphodiesterase 4D (Homo sapiens) (UniProt Q08499). Description: Inhibition of PDE4D (unknown origin) at 10 uM.
Conditions: not given
For `Cn1cc(-c2ccccc2)nc1CCc1cc2ncccc2c2cc(C(F)(F)F)nn12`, the inhibition is 44%.
Same read-out and setting: the same measure for `Cc1cc2c3ccncc3cc(CCc3nc(-c4ccccc4)cn3C)n2n1`: 68%; for `Cc1cc2c3ccccc3cc(CCc3nc(-c4ccccc4)cn3C)n2n1`: 12%; for `Cc1cc2c3cccnc3cc(CCc3nc(-c4ccccc4)cn3C)n2n1`: 38%.
On the same count and under the same terms, the same measure for `Cc1cc2c3cnccc3cc(CCc3nc(-c4ccccc4)cn3C)n2n1`: 25%.

The next data set concerns the target High affinity cAMP-specific and IBMX-insensitive 3',5'-cyclic phosphodiesterase 8A (Homo sapiens) (UniProt O60658). Description: Inhibition of PDE8A (unknown origin) at 10 uM.
Conditions: not given
Turning to `Cn1cc(-c2ccccc2)nc1CCc1cc2ncccc2c2cc(C(F)(F)F)nn12`, the inhibition was 31%.
Same read-out and setting: the same measure for `Cc1cc2c3ccncc3cc(CCc3nc(-c4ccccc4)cn3C)n2n1`: 37%.
The same measure, in the same setting: as for `Cc1cc2c3ccccc3cc(CCc3nc(-c4ccccc4)cn3C)n2n1`, the figure is 17%; as for `Cc1cc2c3cccnc3cc(CCc3nc(-c4ccccc4)cn3C)n2n1`, 16%.
The same measure, in the same setting: the same measure for `Cc1cc2c3cnccc3cc(CCc3nc(-c4ccccc4)cn3C)n2n1`: 25%.

A further data set deals with 3',5'-cyclic-AMP phosphodiesterase 7B (Homo sapiens) (UniProt Q9NP56). Kind of data set: Inhibition of PDE7B (unknown origin) at 10 uM.
Conditions: not given
As to `Cn1cc(-c2ccccc2)nc1CCc1cc2ncccc2c2cc(C(F)(F)F)nn12`, the inhibition stood at 41%.
On the same count and under the same terms, the same measure for `Cc1cc2c3ccncc3cc(CCc3nc(-c4ccccc4)cn3C)n2n1`: 53%.
Regarding `Cc1cc2c3ccccc3cc(CCc3nc(-c4ccccc4)cn3C)n2n1`, the inhibition came out at 13%.
Still for that read-out and setting: the same measure for `Cc1cc2c3cccnc3cc(CCc3nc(-c4ccccc4)cn3C)n2n1`: 18%.
On to `Cc1cc2c3cnccc3cc(CCc3nc(-c4ccccc4)cn3C)n2n1`, for which the inhibition turned out to be 41%.

For the next data set, the target named is Dual 3',5'-cyclic-AMP and -GMP phosphodiesterase 11A (Homo sapiens) (UniProt Q9HCR9). Kind of data set: Inhibition of PDE11A (unknown origin) at 10 uM.
Conditions: not given
For `Cc1cc2c3cccnc3cc(CCc3nc(-c4ccccc4)cn3C)n2n1`, the inhibition is 34%.
With `Cc1cc2c3cnccc3cc(CCc3nc(-c4ccccc4)cn3C)n2n1`, the inhibition turned out to be 7%.

For the next data set, the target named is High affinity cGMP-specific 3',5'-cyclic phosphodiesterase 9A (Homo sapiens) (UniProt O76083). Kind of data set: Inhibition of PDE9A (unknown origin) at 10 uM.
Conditions: not given
With `Cn1cc(-c2ccccc2)nc1CCc1cc2ncccc2c2cc(C(F)(F)F)nn12`, the inhibition worked out at 8%.
On the same count and under the same terms, the same measure for `Cc1cc2c3ccncc3cc(CCc3nc(-c4ccccc4)cn3C)n2n1`: 12%.
Same read-out and setting: as for `Cc1cc2c3cccnc3cc(CCc3nc(-c4ccccc4)cn3C)n2n1`, the figure is 5%; as for `Cc1cc2c3cnccc3cc(CCc3nc(-c4ccccc4)cn3C)n2n1`, 53%.

The values above are taken from ChEMBL document CHEMBL3352060, “Synthesis and SAR study of novel tricyclic pyrazoles as potent phosphodiesterase 10A inhibitors” (Eur J Med Chem, 2014).
